Only some compounds are listed: those with a hit (about 2% of all), similar ones and a draw of the others.
CAL PDZ FP-1: untagged CAL PDZ binding inhibitors, primary screen, biochemical, fluorescence polarization, HTS; purified CAL PDZ, TMR-peptide fluorescence polarization, 1 h; inhibition, % at 24.9 µM; 300,000 tested, 0.92% active; AID 602252, 2012;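 active = mean inhibition of at least 30% with at least half of replicates also reaching 30%; inconclusive = no clear call, values can overlap the other calls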;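 note: 0% = DMSO neutral control and 100% = excess unlabeled competitor peptide PRC23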
PKA-R1A act: activators of PKA-R1A holoenzyme, primary screen, biochemical, fluorescence polarization, Cy5-IP20, bovine R1A, mouse PKAc; PKA-R1A dissociation; scaled: DMSO 0%, 113 µM cGMP 100%; activation, % at 11.4 µM; 340,000 tested, 0.083% active; AID 504707, 2011;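 active = percent activation above the mean of all tested compounds plus 3 SD, cut at about 19% in these data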;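 note: higher means more PKAc released from R1A so a rise in polarization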
PKA-R2B activ: activators of PKA-R2B holoenzyme, primary screen, biochemical, fluorescence polarization, Cy5-IP20, human | 340,000 tested, 0.079% active | cAMP-dependent protein kinase catalytic subunit beta (Homo sapiens) + cAMP-dependent … | activation, % at 11.4 µM | PKA-R2B holoenzyme dissociation; R2B truncated from residue 108, S112A mutant; 0% DMSO only, 100% 113 µM cGMP;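 active = activation above a cutoff set at the mean over all compounds plus 3 SD, cut at about 18% in these data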;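 note: higher means more holoenzyme dissociation and a rise in polarization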
dFosB act-1: activators of delta FosB homodimer, primary screen, biochemical, fluorescence polarization, TAMRA-CDK5 oligo, single point. 340,000 tested, 0.99% active. purified delta FosB; percent of positive-control signal above neutral wells. AID 493131, 2011. activation, % at 25 µM;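 active = mean activation above about 17%, with every replicate also reaching it, limit read from the data, passing the limit was not always enough; inconclusive = only one of the two conditions met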
CAL PDZ FP-2: CAL PDZ peptide-binding inhibitors, primary screen, biochemical, fluorescence polarization, Cer-tagged CAL PDZ, HTS; 330,000 tested, 0.02% active; purified CAL PDZ, TMR-peptide fluorescence polarization, 1 h; inhibition, % at 20 µM; AID 504414, 2011;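 active = highest replicate inhibition of at least 40%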;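 note: plate controls were DMSO neutral control wells for no effect and unlabeled competitor peptide control wells for full effect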
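Test system: tagged CAL PDZ domain / Buffer or medium: sodium phosphate/NaCl buffer pH 7.4 with TCEP, IgG, Thesit / Reagent: TMR-labelled reporter peptide T*-PRC34 bound in PDZ groove / Compound dosing: single point, 20 µM / Schedule: 1 h incubation at room temperature before polarization reading / Technique: fluorescence polarization (mP) / Benchmarks: unlabelled peptide, DMSO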
NTR1 ag: agonists of human NTR1, primary screen, imaging, U2OS cells, beta-arrestin-GFP, high content; Neurotensin receptor type 1 (Homo sapiens), P30989; NTR1-U2OS beta-arrestin-GFP spot imaging, agonist mode; activation, % at 20 µM; 330,000 tested, 0.17% active; AID 493036, 2011;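 active = activation at or above 40% of the spot to cytoplasm intensity ratio, with at least 20 cells analyzed; inconclusive = wells under 20 cells, flagged as cytotoxic or low count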;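 note: 0% = DMSO without peptide and 100% = 100 nM NTR1 peptide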
Target sequence (P30989 whole entry, looked up): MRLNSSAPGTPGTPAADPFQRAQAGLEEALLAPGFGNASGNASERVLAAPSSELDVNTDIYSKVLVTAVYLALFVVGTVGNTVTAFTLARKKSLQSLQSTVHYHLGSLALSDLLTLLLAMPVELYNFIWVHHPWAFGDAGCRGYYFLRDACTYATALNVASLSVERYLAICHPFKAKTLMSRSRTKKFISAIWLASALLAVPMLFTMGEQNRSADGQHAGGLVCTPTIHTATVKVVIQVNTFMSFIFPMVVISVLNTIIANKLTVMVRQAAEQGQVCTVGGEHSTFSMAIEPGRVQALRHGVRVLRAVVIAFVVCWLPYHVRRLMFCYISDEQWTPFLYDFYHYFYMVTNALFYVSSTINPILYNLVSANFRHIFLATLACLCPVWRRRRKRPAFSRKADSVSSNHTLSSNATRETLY
dFosB act-2: activators of mouse delta FosB DNA binding, confirmation, biochemical, fluorescence polarization, TAMRA-CDK5 oligo, cherry-picked samples. shares compounds with dFosB act-1. purified delta FosB; normalised: neutral wells 0, positive control 100. activation, % at 24.9 µM. 2,400 tested, under 10 active;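 active = highest replicate activation at or above 34% and every replicate reaching that threshold; inconclusive = meets only one of the two criteria; inactive = meets neither criterion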;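 note: higher polarization means more probe DNA bound by delta FosB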
An asterisk follows results filed as active; u = inconclusive; x = not tested or not shown.

SMILES | CAL PDZ FP-1 | PKA-R1A act | PKA-R2B activ | dFosB act-1 | CAL PDZ FP-2 | NTR1 ag | dFosB act-2
Cc1ccc2nc3n(c(=O)c2c1)-c1ncccc1C(=O)NC3Cc1ccccc1 (centres undefined) | x | 3 | -3 | x | x | x | x
CSc1ccccc1NC(=O)Nc1cccc(Cl)c1Cl | -2 | 9 | -5 | 26* | 0 | 2 | 0
COc1ccc(-c2cc(C(F)F)n3ncc(C(=O)Nc4cccc(S(=O)(=O)N5CCOCC5)c4)c3n2)cc1 | -2 | 3 | -25 | 33* | -2 | 3 | 2
COc1ccccc1C(=O)NCC(=O)OC(C)C(=O)N1CCOCC1 (centres undefined) | -1 | -1 | 17 | -4 | -1 | -1 | x
O=C(Cc1ccc(NC(=O)C2CCN(C(=O)C3CCCC3)CC2)cc1)Nc1ccc(C(=O)N2CCOCC2)cc1 | -18 | -9 | 6 | -1 | -1 | x | x
O=C(N/N=C/c1cc2c(cc1Br)OCO2)c1c[nH]c2ccccc12 | 2 | -10 | -13 | 29* | -4 | 0 | 2
COc1ccccc1CNC(=O)C(=O)c1cn(CC(=O)N2CCCC2)c2ccccc12 | -1 | 2 | -6 | -4 | -3 | 2 | x
O=C(COc1ccccc1[N+](=O)[O-])Nc1cccc(S(=O)(=O)NC2=NCCCCC2)c1 | -1 | -4 | 12 | -1 | -2 | 1 | x
Cc1ccc(-c2nsc(SCC(=O)Nc3ccc4c(c3)OCO4)n2)cc1 | -2 | -12 | -1 | 24* | -2 | 3 | 3
C[C@H](CO)N1C[C@H](C)[C@H](CN(C)C(=O)Nc2ccc(C(F)(F)F)cc2)OCc2cnnn2CCCC1=O | x | 4 | 1 | x | x | x | x
CCOc1ccc2nc(NC3=NC(c4ccc(OC)cc4)CC(=O)N3)nc(C)c2c1 (centres undefined) | -15 | 6 | 4 | -57 | -10 | 25 | x
COc1cc(NC(=O)CN2CCN(C(=O)c3ccco3)CC2)c(C)cc1[N+](=O)[O-] | x | 3 | -12 | x | x | x | x
NC1=NC(=O)C(Cc2ccc(OC(F)(F)F)cc2)S1 (centres undefined) | -2 | 1 | -3 | -2 | 0 | -1 | x
C[C@@H]1CN([C@H](C)CO)C(=O)CCCn2nncc2CO[C@@H]1CN(C)S(=O)(=O)c1ccccc1F | x | 4 | 3 | x | x | x | x
Cc1nn(Cc2ccccc2)c(C)c1NC(=O)Cn1nc([N+](=O)[O-])c(Cl)c1C | -4 | -14 | -4 | 5 | -1 | 0 | x
O=C(NCCc1ccc(Cl)cc1)C1CCC(CNc2nc(=S)[nH]c3ccccc23)CC1 (centres undefined) | 8 | 9 | 3 | 72* | -1 | 17 | 6
COc1ccc([C@H]2C[C@H](O)[C@@H](n3cc(-c4ccc(F)cc4)nn3)CN2CC2CCCCC2)cc1 | x | -2 | -12 | x | x | x | x
COc1ccc(-c2nn(-c3ccccc3)cc2C(=O)Nc2nccs2)cc1 | -1 | -8 | 8 | -3 | -3 | 1 | x
Cc1cc(C)c2sc(NC(=O)c3ccc(N4C(=O)CCC4=O)cc3)nc2c1 | -5 | -10 | 11 | 80* | -2 | 0 | 7
COc1ccc(/C=C/C(=O)NC(=S)Nc2ccccn2)cc1 | 2 | 4 | -3 | 17* | x | 0 | 0
COc1ccc(S(=O)(=O)NCC(c2cccnc2)N2CCN(Cc3ccccc3)CC2)cc1C (centres undefined) | -1 | 5 | 14 | -4 | -2 | 1 | x
COc1ccc(/C=N/n2c(=O)[nH]c3c([nH]c4ccc(Br)cc43)c2=O)cc1CN1CCOCC1 | x | 12 | 0 | 28* | 0 | 3 | 3
Cc1csc(=O)n1CCC(=O)OC(C)C(=O)Nc1ccc(N2CCOCC2)cc1 (centres undefined) | 6 | 1 | -1 | 7 | 0 | 4 | x
COc1cccc(NC(=O)Nc2nnc(CC(=O)NCc3ccccc3)s2)c1 | -2 | -13 | -5 | 39* | -4 | -1 | -3
COc1cccc(C(=O)Nc2nnc(SCC(=O)NC3CCCC3)s2)c1 | -17 | 8 | -8 | 22* | -2 | 1 | 3
SMILES | CAL PDZ FP-1 | PKA-R1A act | PKA-R2B activ | dFosB act-1 | CAL PDZ FP-2 | NTR1 ag | dFosB act-2
CCC1CCC(C(=O)NC(C(=O)Nc2ccc3c(c2)OCCO3)C(C)C)CC1 (centres undefined) | 0 | -1 | 11 | 24* | -2 | 1 | 9
C=CCOc1c(Br)cc(/C=N/NC(=O)Cc2ccc(C(F)(F)F)cc2[N+](=O)[O-])cc1OC | 7 | -6 | 5 | 37* | 0 | 6 | -1
COc1ccccc1/C=C/C(=O)NC(=S)Nc1ccc(S(=O)(=O)N(C)c2ccccc2)cc1 | 2 | 4 | -3 | 24* | 0 | 0 | 1
COc1ccc(-c2cc(C(F)(F)F)nc(SCC(=O)N3CCOCC3)n2)cc1OC | x | -5 | -7 | -18 | -1 | -2 | x
CCN(CC)C(=O)CN1C(=O)C2(OCC(C)(C)CO2)c2ccccc21 | -3 | -1 | -2 | 0 | 0 | 2 | x
CC(=O)N/C(=C\c1ccc(F)cc1)C(=O)OCc1ccccc1 | -3 | 0 | -9 | -9 | 0 | -1 | x
COc1ccc(/C=C/C(=O)NC(=S)NNC(=O)[C@H]2C[C@@H]2c2ccccc2)cc1OC | 24 | 1 | -2 | 71* | -1 | -1 | 4
CC(=O)c1ccc(NC(=O)c2ccc(-n3cnnn3)cc2)cc1 | -1 | -5 | 4 | 24* | -3 | -1 | 2
C=CCn1c(SCC(=O)NCc2ccc3c(c2)OCO3)nc2scc(-c3ccc(F)cc3)c2c1=O | -4 | -5 | 1 | 45* | x | 6 | 1
Cc1ccc(C(=O)N/N=C\c2ccc(OC(=O)c3cccc(F)c3)cc2)cn1 | x | -2 | 8 | 31* | -1 | 0 | 0
O=C(CC1C[C@H](C(=O)N2CCOCC2)[C@@]2(CCC3CCCC3)c3[nH]c4ccccc4c3CCN2C1=O)NCCCn1ccnc1 (some centres undefined) | 0 | -19 | -10 | -7 | 0 | 6 | x
CS(=O)(=O)N(CC(=O)N/N=C/c1cc2c(cc1Br)OCO2)c1ccccc1Br | 2 | 0 | -2 | 27* | x | 3 | 7
O=C(Cn1cnc2ccccc2c1=O)Nc1nnc(SCc2ccc(Cl)cc2)s1 | -3 | -6 | -5 | 25* | 1 | -1 | -5
O=C(Nc1ccc(S(=O)(=O)Nc2nccs2)cc1)c1ccc(N2C(=O)c3ccccc3C2=O)cc1 | -3 | 0 | 9 | 33* | -4 | 1 | -1
